Experimental data reported in ChEMBL document CHEMBL2424630, “Synthesis and antioxidant evaluation of (S,S)- and (R,R)-secoisolariciresinol diglucosides (SDGs)” (Bioorg Med Chem Lett, 2013).
Active and inactive are the calls of the source. The calls are words filed in the database; no cut-off is given here.

Assays:
[1] = Antioxidant activity assessed as reduction of K3FeCN6 at 1 to 500 uM by spectrophotometric analysis in presence of FeCl3; type: functional
Procedure, shortened: (§1)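 Reducing power: reduction of K3FeCN6 in the presence of FeCl3, read as absorbance of the ferric-ferrous complex. Response was linear over 1–100 μM, and the regression equation from that range gave EC50. Values are mean ± standard deviation, n = 3.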

[2] = system: Radical scavenging activity; assay: Antioxidant activity assessed as DPPH radical scavenging activity incubated for 20 mins under dark condition by spectrophotometric analysis; type: functional
[3] = Ratio of ascorbic acid acid EC50 to compound EC50 for reduction of K3FeCN6
[4] = system: Radical scavenging activity; assay: Antioxidant activity assessed as DPPH radical scavenging activity at 5 to 500 uM incubated for 20 mins under dark condition by spectrophotometric analysis; type: functional
[5] = Antioxidant activity assessed as hydroxyl radical scavenging activity at 8 uM to 1 mM by fluorescence assay relative to gallic acid; type: functional
Procedure, shortened: (§2)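 HORAC assay: hydroxyl radicals were generated from hydrogen peroxide by Fenton reaction, and oxidation of fluorescein was measured. Results are expressed as gallic acid equivalents, calculated from concentrations within the linear part of the calibration curve. Values are mean ± standard deviation, n = 3.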

[6] = Ratio of alpha-tocopherol EC50 to compound EC50 for reduction of K3FeCN6; type: functional
[7] = Antioxidant activity assessed as reduction of K3FeCN6 by spectrophotometric analysis in presence of FeCl3; type: functional; procedure, shortened: as §1
[8] = Antioxidant activity assessed as trolox equivalents of peroxyl radical scavenging activity by fluorescence assay; type: functional
Procedure, shortened: (§3)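 ORAC assay: peroxyl radicals were generated by AAPH, and oxidation of fluorescein was measured. Results are expressed as Trolox equivalents, calculated from concentrations within the linear part of the calibration curve. Values are mean ± standard deviation, n = 3.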

[9] = Antioxidant activity assessed as peroxyl radical scavenging activity at 8 uM to 1 mM by fluorescence assay relative to trolox; type: functional; procedure, shortened: as §3
[10] = Antioxidant activity assessed as gallic acid equivalents of hydroxyl radical scavenging activity by fluorescence assay; type: functional; procedure, shortened: as §2

Structure (SMILES)	EC50 [2] [µM]	EC50 [7] [µM]	Activity [1]	Ratio EC50 [3]	Activity [4]	fold change (FC) [5]	Ratio EC50 [6]	Activity [7]	Activity [8] [equiv]	fold change (FC) [9]	Activity [10] [equiv]
COc1cc(C[C@H](CO[C@@H]2O[C@H](CO)[C@@H](O)[C@H](O)[C@H]2O)[C@@H](CO[C@@H]2O[C@H](CO)[C@@H](O)[C@H](O)[C@H]2O)Cc2ccc(O)c(OC)c2)ccc1O (stereo in doubt; form 1)			Active		Active			Dose-dependent effect	2.55	2	3.68
COc1cc(C[C@H](CO[C@@H]2O[C@H](CO)[C@@H](O)[C@H](O)[C@H]2O)[C@@H](CO[C@@H]2O[C@H](CO)[C@@H](O)[C@H](O)[C@H]2O)Cc2ccc(O)c(OC)c2)ccc1O (stereo in doubt; form 1) [(+)-SECOISOLARICIRESINOLDIGLUCOSIDE]	83.9	275									
COc1cc(C[C@H](CO[C@@H]2O[C@H](CO)[C@@H](O)[C@H](O)[C@H]2O)[C@@H](CO[C@@H]2O[C@H](CO)[C@@H](O)[C@H](O)[C@H]2O)Cc2ccc(O)c(OC)c2)ccc1O (stereo in doubt; form 2)			Active	3	Active	2	3	Dose-dependent effect	3.03	2	
COc1cc(C[C@H](CO[C@@H]2O[C@H](CO)[C@@H](O)[C@H](O)[C@H]2O)[C@@H](CO[C@@H]2O[C@H](CO)[C@@H](O)[C@H](O)[C@H]2O)Cc2ccc(O)c(OC)c2)ccc1O (stereo in doubt; form 2) [(+)-SECOISOLARICIRESINOLDIGLUCOSIDE]	158	292									
Cc1c(C)c2c(c(C)c1O)CC[C@@](C)(CCC[C@H](C)CCC[C@H](C)CCCC(C)C)O2 [ALPHA-TOCOPHEROL]	133	945	Active		Active						

Continued by falling EC50 [2], values first:

EC50 [2] [µM]	EC50 [7] [µM]	Structure (SMILES)	Activity [1]	Ratio EC50 [3]	Activity [4]	fold change (FC) [5]	Ratio EC50 [6]	Activity [7]	Activity [8] [equiv]	fold change (FC) [9]	Activity [10] [equiv]
440	1130	O=C1O[C@H]([C@@H](O)CO)C(O)=C1O [ASCORBIC ACID]	Active		Active						
124	332	COc1cc(C[C@@H](CO[C@@H]2O[C@H](CO)[C@@H](O)[C@H](O)[C@H]2O)[C@H](CO[C@@H]2O[C@H](CO)[C@@H](O)[C@H](O)[C@H]2O)Cc2ccc(O)c(OC)c2)ccc1O	Active	3	Active	2	3	Dose-dependent effect	2.2	2	
